Two compounds from ChEMBL document CHEMBL1135224, “Benzamide-based thiolcarbamates: a new class of HIV-1 NCp7 inhibitors” (Bioorg Med Chem Lett, 2002) can be followed below.

The test system of assay [1] is Human immunodeficiency virus 1. Description: In vitro antiviral activity in HIV-1 CEM-SS cytoprotection assay. The assay is classed as functional, organism-based. Conditions: Human immunodeficiency virus 1, CEM-SS. The method, boiled down:
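Cytoprotection assay using CEM-SS cells infected with HIV-1 RF. Run in duplicate, with triplicates at each compound concentration; individual triplicates varied by 10% or less.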

For the next assay, the system named is CEM-SS. Kind of assay: In vitro cytotoxicity against CEM-SS cells. The class given is functional, cell-based. Conditions: Homo sapiens. A digest of the protocol:
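Growth inhibition of CEM-SS cells measured alongside the HIV-1 cytoprotection assay. Run in duplicate, with triplicates at each concentration; individual triplicates varied by 10% or less.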

pEC50, pIC50: −log10 of the molar value.

In the case of `C[C@H](NC(=O)c1ccccc1SC(=O)NCCBr)C(N)=O`, the pEC50 (in general, the EC50 on a negative log10 scale, so that one unit is a factor of ten) in assay [1] was 6.04. In the assay on CEM-SS, the pIC50 – broadly, the negative decadic logarithm of the IC50, by convention in mol/L – was 5.10.
In the same order, the values of `NC(=O)CCNC(=O)c1ccccc1SC(=O)NCCBr` are 6.32 and 5.31.
